Data as given in ChEMBL document CHEMBL4145607, “Tamarixetin Exhibits Anti-inflammatory Activity and Prevents Bacterial Sepsis by Increasing IL-10 Production” (J Nat Prod, 2018).
Calls of active or inactive are those of the source. The calls are words filed in the database; no cut-off is given here.

What was measured:
Mus musculus [1] = assay: Antiinflammatory activity in Balb/c mouse model of LPS-induced endotoxemia assessed as increase in serum IL10 level at 1 mg/kg, ip pretreated for 1 hr followed by LPS-challenge measured after 2 hrs by ELISA; assay type: functional, organism-based
How it was run: (§1)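 BALB/c mice were dosed with 1 mg·kg−1 i.p. 1 h before LPS 10 mg·kg−1 i.p. Serum was taken 2 h later, and TNF-α, IL-6 and IL-10 were measured by sandwich ELISA. Means ± SEM.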

Mus musculus [2] = assay: Antiseptic activity in Balb/c mouse model of Escherichia coli K1 infection-induced sepsis assessed as reduction in serum IL6 level at 1 mg/kg, ip pretreated for 1 hr followed by Escherichia coli K1 infection measured after 2 hrs by ELISA; assay type: functional, organism-based
How it was run: (§2)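 BALB/c mice received 1 mg·kg−1 i.p. 1 h before i.p. E. coli K1 RS218, 1 × 10^6 CFU per mouse. Serum was collected at 2 h, and TNF-α, IL-6 and IL-10 were quantified by sandwich ELISA. Means ± SEM.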

BMDC [3] = assay: Inhibition of LPS-induced immune response in C57BL/6 mouse BMDC assessed as reduction in TNFalpha secretion at 25 uM treated 6 hrs post LPS-challenge measured after 60 to 120 mins by ELISA; assay type: functional, cell-based
How it was run: (§3)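 Bone marrow DCs from 6-week-old female C57BL/6 mice, RBC-lysed, cultured in RPMI-1640/10% FBS with 10 ng/mL rmGM-CSF, 37 °C, 5% CO2. Cells given LPS 50 ng/mL for 6 h, then 25 μM compound added for 30, 60, 90 or 120 min. Supernatant TNF-α, IL-6, IL-10, IL-12p70 measured by sandwich ELISA. Mean ± SEM, compared with LPS-only DCs.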

Mus musculus [4] = assay: Antiinflammatory activity in Balb/c mouse model of LPS-induced endotoxemia assessed as reduction in serum TNFalpha level at 1 mg/kg, ip pretreated for 1 hr followed by LPS-challenge measured after 2 hrs by ELISA; assay type: functional, organism-based; how it was run: as §1
Mus musculus [5] = assay: Antiinflammatory activity in Balb/c mouse model of LPS-induced endotoxemia assessed as increase in IL10 producing Tr1 population in splenocyte at 1 mg/kg, ip pretreated for 1 hr followed by LPS-challenge measured after 12 hrs by flow cytometric analysis; assay type: functional, organism-based
BMDC [6] = assay: Inhibition of Escherichia coli DH5alpha infection-induced immune response in C57BL/6 mouse BMDC assessed as reduction in TNFalpha secretion at 25 uM pretreated for 60 to 120 mins followed by Escherichia coli DH5alpha infection for 6 hrs by ELISA; assay type: functional, cell-based
How it was run: (§4)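 C57BL/6 BMDCs received 25 μM compound and E. coli DH5α, 3 × 10^6 CFU·mL−1. Schedules were: compound 30 min before a 6 h infection; co-addition for 6 h; or compound for 30, 60, 90 or 120 min plus 6 h infection. Supernatant TNF-α, IL-6, IL-10 and IL-12p70 were measured by ELISA. At least three experiments in triplicate.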

BMDC [7] = assay: Inhibition of LPS-induced immune response in C57BL/6 mouse BMDC assessed as increase in IL10 secretion at 25 uM treated 6 hrs post LPS-challenge measured after 60 to 120 mins by ELISA; assay type: functional, cell-based; how it was run: as §3
BMDC [8] = assay: Inhibition of Escherichia coli K1 infection-induced immune response in C57BL/6 mouse BMDC assessed as reduction in TNFalpha secretion at 25 uM pretreated for 30 mins followed by Escherichia coli K1 infection for 6 hrs by ELISA; assay type: functional, cell-based
How it was run: (§5)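 BMDCs from C57BL/6 mice were given 25 μM compound and E. coli K1, […]. Timing was: compound 30 min before a 6 h infection; cotreatment for 6 h; or compound for 30–120 min with 6 h infection. Supernatant cytokines (TNF-α, IL-6, IL-10, IL-12p70) were measured by ELISA. At least three experiments in triplicate.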

Mus musculus [9] = assay: Antiinflammatory activity in Balb/c mouse model of LPS-induced endotoxemia assessed as increase in IL10 producing monocyte/macrophage in splenocyte at 1 mg/kg, ip pretreated for 1 hr followed by LPS-challenge measured after 12 hrs by flow cytometric analysis; assay type: functional, organism-based
BMDC [10] = assay: Inhibition of Escherichia coli K1 infection-induced immune response in C57BL/6 mouse BMDC assessed as reduction in IL-12p70 secretion at 25 uM pretreated for 30 mins followed by Escherichia coli K1 infection for 6 hrs by ELISA; assay type: functional, cell-based; how it was run: as §5
Mus musculus [11] = assay: Antiinflammatory activity in Balb/c mouse model of LPS-induced endotoxemia assessed as increase in IL10 producing B10 population in splenocyte at 1 mg/kg, ip pretreated for 1 hr followed by LPS-challenge measured after 12 hrs by flow cytometric analysis; assay type: functional, organism-based
BMDC [12] = assay: Inhibition of Escherichia coli DH5alpha infection-induced immune response in C57BL/6 mouse BMDC assessed as increase in IL10 secretion at 25 uM pretreated for 60 to 120 mins followed by Escherichia coli DH5alpha infection for 6 hrs by ELISA; assay type: functional, cell-based; how it was run: as §4
Mus musculus [13] = assay: Antiseptic activity in Balb/c mouse model of Escherichia coli K1 infection-induced sepsis assessed as reduction in serum TNFalpha level at 1 mg/kg, ip pretreated for 1 hr followed by Escherichia coli K1 infection measured after 2 hrs by ELISA; assay type: functional, organism-based; how it was run: as §2
Mus musculus [14] = assay: Antiinflammatory activity in Balb/c mouse model of LPS-induced endotoxemia assessed as reduction in serum blood urea nitrogen level at 1 mg/kg, ip pretreated for 1 hr followed by LPS-challenge measured after 12 hrs by ELISA; assay type: functional, organism-based
How it was run: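 In BALB/c mice, 1 mg·kg−1 i.p. was given 1 h before LPS 10 mg·kg−1 i.p. After 12 h, serum AST, ALT and BUN were measured by ELISA. Means ± SEM.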

Mus musculus [15] = assay: Antiinflammatory activity in Balb/c mouse model of LPS-induced endotoxemia assessed as reduction in IL6 level in lungs at 1 mg/kg, ip pretreated for 1 hr followed by LPS-challenge measured after 12 hrs by ELISA; assay type: functional, organism-based
How it was run: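 BALB/c mice got 1 mg·kg−1 i.p. 1 h before i.p. LPS 10 mg·kg−1. After 12 h, TNF-α and IL-6 in lung lysates were measured by sandwich ELISA. Means ± SEM.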

BMDC [16] = assay: Inhibition of LPS-induced immune response in C57BL/6 mouse BMDC assessed as reduction in IL-6 secretion up to 25 uM pretreated for 30 mins followed by LPS-challenge measured after 6 hrs by ELISA; assay type: functional, cell-based
How it was run: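 Mouse BMDCs (female C57BL/6 bone marrow, GM-CSF-derived, ≥90% CD11c+ on day 7) pretreated 30 min with graded compound concentrations, then stimulated with LPS 50 ng/mL for 6 h. Supernatant TNF-α, IL-6, IL-10 and IL-12p70 quantified by sandwich ELISA. Mean ± SEM vs LPS-only cells; experiments repeated at least three times.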

BMDC [17] = assay: Inhibition of Escherichia coli K1 infection-induced immune response in C57BL/6 mouse BMDC assessed as reduction in IL-12p70 secretion at 25 uM pretreated for 60 to 120 mins followed by Escherichia coli K1 infection for 6 hrs by ELISA; assay type: functional, cell-based; how it was run: as §5
Mus musculus [18] = assay: Antiseptic activity in Balb/c mouse model of Escherichia coli K1 infection-induced sepsis assessed as reduction in serum AST level at 1 mg/kg, ip pretreated for 1 hr followed by Escherichia coli K1 infection measured after 2 hrs by ELISA; assay type: functional, organism-based

Question: What does the source list for `COc1ccc(-c2oc3cc(O)cc(O)c3c(=O)c2O)cc1O` [TAMARIXETIN]?
Answer: Activity (Mus musculus [1]): Active; Activity (Mus musculus [2]): Active; inhibition (BMDC [3]): inactive; Activity (Mus musculus [4]): Active; Activity (Mus musculus [5]): Active; inhibition (BMDC [6]): inactive; inhibition (BMDC [7]): inactive; inhibition (BMDC [8]): Active; Activity (Mus musculus [9]): Active; inhibition (BMDC [10]): Active; Activity (Mus musculus [11]): Active; inhibition (BMDC [12]): inactive; Activity (Mus musculus [13]): Active; Activity (Mus musculus [14]): Active; Activity (Mus musculus [15]): Active; inhibition (BMDC [16]): Active; inhibition (BMDC [17]): inactive; Activity (Mus musculus [18]): Active
